# ARFGAP1 inh: rat ARFGAP1 inhibition. AID 651572. inhibition, % at 16.5 µM. Q62848. Arfgap1-stimulated ARF1 GTP hydrolysis, GDP FP detection. 360,000 compounds, 0.26% hits;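 active = inhibition above a per-plate limit, mean inhibition of low control wells plus 3 SD, cut at about 25% in these data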;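 also: 0% = DMSO wells with enzyme and 100% = wells lacking Arfgap1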
# Target sequence (Q62848 1-136 limits assumed): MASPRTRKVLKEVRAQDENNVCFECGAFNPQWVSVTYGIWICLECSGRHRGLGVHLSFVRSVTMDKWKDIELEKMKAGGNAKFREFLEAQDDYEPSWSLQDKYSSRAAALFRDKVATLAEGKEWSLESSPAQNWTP
#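 Material: rat Arfgap1 GAP domain (His6, aa 1-136), purified enzyme. Also added: human ARF1(Δ1-17)-GTP substrate. Compound dosing: 16.5 µM single point, 1.26% DMSO. Timing: enzyme reaction 120 min at 25 °C after 20 min preincubation. Signal: GDP detection by fluorescence polarization. Read-out basis: percent inhibition of GAP-stimulated GDP formation, scaled between DMSO and no-Arfgap1 medians.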
# PAFAH1B3 inh: PAFAH1B3 (human) inhibition | 340,000 compounds, 0.28% hits | inhibition, % at 3.39 µM | AID 492972 | Q15102 | recombinant PAFAH1B3, FP-rhodamine probe, fluorescence polarization;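 active = inhibition above the screen-wide average of all tested compounds plus 3 SD, cut at about 25% in these data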;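 also: 0% = enzyme with DMSO only and 100% = wells lacking PAFAH1B3 protein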
# PAFAH1B2 FP inh: blocks human PAF acetylhydrolase 1b catalytic subunit 2; inhibition, % at 3.39 µM; recombinant PAFAH1B2, FP-rhodamine activity probe, fluorescence polarization; AID 492953; P68402; 340,000 compounds, 1.2% hits;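 active = inhibition above the mean of all tested compounds plus 3 SD, cut at about 24% in these data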;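 also: 0% = enzyme with DMSO and 100% = wells lacking PAFAH1B2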
# pPAFAH FP inh: pPAFAH (human) enzyme inhibition | Q13093 | recombinant pPAFAH, FP-rhodamine probe fluorescence polarization | inhibition, % at 3.39 µM | 330,000 compounds, 1.5% hits | AID 463082;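 active = inhibition above the mean inhibition across the screen plus 3 SD, cut at about 25% in these data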;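 also: inhibitors block binding of the rhodamine activity-based probe so polarization drops; 0% = enzyme with DMSO and 100% = wells lacking pPAFAH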
# ASAP1 GAP inh: blocks human ASAP1-stimulated Arf1 GTP hydrolysis; 360,000 compounds, 0.19% hits; Q9ULH1; inhibition, % at 16.5 µM; GDP FP detection; in the data active = inhibition above about 25%;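 also: 0% = vehicle with enzyme and substrate and 100% = no enzyme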
# Target sequence (Q9ULH1 325-724 limits assumed): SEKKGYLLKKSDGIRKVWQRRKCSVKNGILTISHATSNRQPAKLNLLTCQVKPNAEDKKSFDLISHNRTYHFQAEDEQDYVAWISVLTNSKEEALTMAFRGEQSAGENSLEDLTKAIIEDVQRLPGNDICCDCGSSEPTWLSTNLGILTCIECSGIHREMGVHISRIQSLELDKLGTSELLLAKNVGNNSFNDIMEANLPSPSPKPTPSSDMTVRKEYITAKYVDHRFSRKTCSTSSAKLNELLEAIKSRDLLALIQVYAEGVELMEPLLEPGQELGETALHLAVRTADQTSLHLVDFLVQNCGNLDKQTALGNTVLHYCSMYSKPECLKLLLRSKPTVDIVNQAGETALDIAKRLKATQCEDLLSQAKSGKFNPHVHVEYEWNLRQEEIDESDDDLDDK
# PAFAH2 FP inh: PAFAH2 (human) inhibition; recombinant PAFAH2, FP-rhodamine activity probe, fluorescence polarization; inhibition, % at 3.39 µM; 340,000 compounds, 0.99% hits;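 active = inhibition above the mean over all tested compounds plus 3 SD, cut at about 30% in these data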;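 also: inhibitors block probe labeling of enzyme so polarization drops; 0% = enzyme with DMSO and 100% = wells lacking PAFAH2 protein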
# PAFAH2 confirm: PAFAH2 (human) inhibition, confirmed; recombinant PAFAH2, FP-rhodamine activity probe, fluorescence polarization; AID 493030; 2,300 compounds, 65% hits; shares compounds with PAFAH2 FP inh; inhibition, % at 3.39 µM;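 active = mean inhibition over three repeats above a set limit taken from the earlier primary screen, cut at about 30% in these data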;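 also: inhibitor blocks binding of rhodamine activity probe so polarization falls; 0% = enzyme with DMSO and 100% = wells lacking PAFAH2 protein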
# The depositor's hits bear a star; . = no result given. The list is not random: actives were taken first. Their share in the collection is about 2.7%.
SMILES,ARFGAP1 inh,PAFAH1B3 inh,PAFAH1B2 FP inh,pPAFAH FP inh,ASAP1 GAP inh,PAFAH2 FP inh,PAFAH2 confirm
CCCN1CCCCC(NC(=O)c2ccc(F)c(F)c2)C1=O (stereo not drawn),8,.,.,.,-2,.,.
O=C(NCc1ccccc1)[C@@H]1CCCN1C(=O)[C@H]1CCCN1C(=O)c1cc(F)cc(F)c1,4,.,.,.,-7,.,.
Cc1cc(NS(=O)(=O)c2ccc(Nc3nc(-c4ccc(O)cc4)cs3)cc2)no1,-7,7,8,22,11,26,.
Cc1ccc(S(=O)(=O)N2CCN(C(=O)CN3C(=O)c4ccccc4C3=O)CC2)c(C)c1,-1,8,3,2,-5,-3,.
Oc1c(Cl)cc(Cl)cc1C=Nc1ccc(N2CCOCC2)cc1,-8,6,5,13,-11,-5,.
COc1ccccc1/C=C/c1nc2ccc(OC(C)=O)cc2c(=O)o1,-5,9,2,13,-5,78*,67*
COc1cc(/C=C/C(=O)OCC(=O)NC2CC2)cc(S(=O)(=O)N2CCc3ccccc32)c1OC,14,4,3,8,11,53*,38*
Cc1ccccc1-n1c(SCC(=O)NC2CC2)nc2ccccc2c1=O,4,.,.,.,-9,.,.
O=C(O)c1cccc(N/N=C/C2=C(Cl)c3cc(Cl)ccc3SC2)c1,-7,17,15,.,11,36*,15
Cc1nn(-c2ccccc2)c(C)c1C(=O)OCC(=O)Nc1ccc2c(c1)OCO2,13,7,-1,6,19,35*,30*
COC(=O)C1=C(C)N(Cc2ccccc2C(F)(F)F)C(=NCc2ccccc2C(F)(F)F)NC1c1ccc(Cl)cc1 (stereo not drawn),3,.,.,.,12,.,.
C#CCNC(=O)C[C@H]1C[C@@]2(C(=O)OC)C(=C[C@H](C(C)(C)C)O[C@@H]2C)N(Cc2ccc3c(c2)OCO3)C1=O,4,.,.,.,1,.,.
Cc1cc(Cl)ccc1C(O)c1ncc(-c2ccc(C(F)(F)F)cc2)[nH]1 (stereo not drawn),11,.,.,.,13,.,.
O=C(CN(Cc1cccs1)C(=O)CNS(=O)(=O)c1ccc(Cl)cc1)NCc1ccco1,1,1,16,5,-1,30*,28
NCC(=O)Nc1ccc(Br)cc1,6,3,0,2,-1,-3,.
Cc1ccc(N/N=C(\C#N)C(=O)c2ccsc2)cc1,-2,5,4,10,3,8,.
CCNC(=S)NNC(=O)c1cc(-c2cccc(OC)c2)nc2ccccc12,3,-5,17,19,1,-5,.
CC(=O)Nc1ccc(NC(=O)c2cccc(-c3cc4ccccc4oc3=O)c2)cc1,-8,6,1,2,1,-2,.
CCCCCCCCN1C(=O)[C@@H](CC(=O)NCCCOC)C[C@@]2(C(=O)OC)C1=C[C@H](C(C)(C)C)O[C@@H]2C,-4,.,.,.,-5,.,.
O=[N+]([O-])c1ccc(O)c(N=Cc2sc3ccccc3c2O)c1,4,3,-5,14,10,33*,16
CCCOc1ccc(N2C(=O)CC(N(O)c3ccccc3)C2=O)cc1 (stereo not drawn),3,-4,8,8,-7,-2,.
Cc1cc(N2CCN(CC(C)(C)O)C[C@H]2C)ccc1N1CCN(CC(C)(C)O)[C@H](C)C1,2,.,.,.,-4,.,.
Cc1cc(Br)c(NC(=O)COC(=O)C2CCCCC2)c(Br)c1,-9,-3,-1,7,-7,33*,32*
Cc1cc(CSc2nc(C)cc(=O)[nH]2)c2ncccc2c1,9,12,8,5,6,0,.
O=C(COC(=O)C12CC3CC(CC(O)(C3)C1)C2)Nc1ccc(Cl)c(S(=O)(=O)N2CCOCC2)c1,9,12,4,4,-8,48*,24
SMILES,ARFGAP1 inh,PAFAH1B3 inh,PAFAH1B2 FP inh,pPAFAH FP inh,ASAP1 GAP inh,PAFAH2 FP inh,PAFAH2 confirm
CCOc1ccc(C(=O)OCC(=O)Nc2ccc3c(c2)OCCO3)cc1OC,12,-3,8,0,-1,74*,83*
COCCN(CC1CCCN(C2Cc3ccccc3C2)C1)C(=O)c1cccc(C)c1 (stereo not drawn),4,-3,2,5,-13,32*,19
CCOC(=O)c1c(C)[nH]c(C(=O)OCC(=O)Nc2ccccc2)c1C,9,0,4,3,-10,34*,34*
CCCCN1CC(COCc2ccccc2)Oc2cccc(Oc3ccc(SC)c(C)c3)c2S1(=O)=O (stereo not drawn),2,.,.,.,-6,.,.
Cc1ccc(NC(=O)COC(=O)c2ccccc2F)cc1S(=O)(=O)N1CCCCC1,0,-1,1,.,-5,67*,59*
Cc1nc(NS(=O)(=O)c2ccccc2)sc1C(=O)NNS(=O)(=O)c1ccccc1,8,5,18,7,4,1,.
Cc1ccc(NC(=O)COC(=O)/C=C/c2ccc(Br)o2)cc1S(=O)(=O)N(C)C,0,-1,-3,2,5,64*,59*
CCOC(=O)c1c(NC(=O)CSc2nnc(N)s2)sc(C)c1-c1ccc(C)cc1,8,-7,-12,20,5,-9,.
CC(=O)c1c(C)[nH]c(C(=O)OCC(=O)NCC(C)C)c1C,-7,8,-2,-4,8,31*,16
Cc1ccc(NC(=O)COC(=O)/C=C/c2ccccc2)cc1S(=O)(=O)N1CCOCC1,1,-4,1,-1,7,58*,34*
C=C(C)c1cccc(C(C)(C)NC(=O)NNC(=O)c2ccccc2O)c1,6,19,1,1,-3,35*,30
CNS(=O)(=O)c1cccc(C(=O)OCC(=O)NC2CCCC2)c1,-3,8,-3,6,4,46*,28
CC(Oc1ccccc1)C(=O)Nc1ccc(S(=O)(=O)Nc2nccs2)cc1 (stereo not drawn),6,3,6,-4,1,15,.
Nc1ccc(C(=O)N/N=C\c2ccc(OC(=O)c3ccccc3Cl)cc2)cc1,-2,8,0,12,-5,-8,.
O=C(O)c1cccc(Nc2nc3ccccc3nc2NS(=O)(=O)c2cccs2)c1,7,6,4,5,2,12,.
O=C(CCc1[nH]c2ccccc2c1Sc1ccccc1)NCCO,12,-1,3,2,8,37*,27
CC1CCCC(NC(=O)COC(=O)c2cccnc2Cl)C1C (stereo not drawn),-3,3,6,7,-1,67*,51*
CCOc1ccc(NC(=O)COC(=O)c2cc(C)oc2C)cc1,5,6,1,0,2,57*,53*
